Sampled rows, rich in hits. Any-hit rate of the full collection: about 1.9%.
Scp-1 inhibitor: inhibitors of human Scp-1 phosphatase; Recombinant Scp1, phosphopeptide, malachite green phosphate absorbance; inhibition, % at 20 µM; hit rate 0.88% among 340,000; AID 493091;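 active = inhibition above about 50% at 20 µM, limit read from the data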;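 also: plate controls were DMSO wells with enzyme for no effect and wells lacking enzyme for full effect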
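System: SCP-1 catalytic domain; Reagent: Phospho 17-mer peptide substrate; Doses: one concentration, 20 µM, with 1.0% DMSO; Incubation: 45 min room-temperature reaction, 5 min colour, 30 min stabiliser; Signal: Phosphate-binding colour reagent, absorbance read at 630 nm.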
FAS TE block: inhibitors of human fatty acid synthase thioesterase domain | P49327 | recombinant FAS-TE, OMFH fluorogenic substrate, fluorescence endpoint | inhibition, % at 15 µM | hit rate 0.67% among 360,000 | AID 602261;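 active = compounds whose normalised, plate-corrected inhibition of enzyme fluorescence in the single-dose primary screen is 50% or more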;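 also: 0% = DMSO with enzyme and 100% = substrate without enzyme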
Target sequence (P49327 whole entry, looked up, the tested form may be a part): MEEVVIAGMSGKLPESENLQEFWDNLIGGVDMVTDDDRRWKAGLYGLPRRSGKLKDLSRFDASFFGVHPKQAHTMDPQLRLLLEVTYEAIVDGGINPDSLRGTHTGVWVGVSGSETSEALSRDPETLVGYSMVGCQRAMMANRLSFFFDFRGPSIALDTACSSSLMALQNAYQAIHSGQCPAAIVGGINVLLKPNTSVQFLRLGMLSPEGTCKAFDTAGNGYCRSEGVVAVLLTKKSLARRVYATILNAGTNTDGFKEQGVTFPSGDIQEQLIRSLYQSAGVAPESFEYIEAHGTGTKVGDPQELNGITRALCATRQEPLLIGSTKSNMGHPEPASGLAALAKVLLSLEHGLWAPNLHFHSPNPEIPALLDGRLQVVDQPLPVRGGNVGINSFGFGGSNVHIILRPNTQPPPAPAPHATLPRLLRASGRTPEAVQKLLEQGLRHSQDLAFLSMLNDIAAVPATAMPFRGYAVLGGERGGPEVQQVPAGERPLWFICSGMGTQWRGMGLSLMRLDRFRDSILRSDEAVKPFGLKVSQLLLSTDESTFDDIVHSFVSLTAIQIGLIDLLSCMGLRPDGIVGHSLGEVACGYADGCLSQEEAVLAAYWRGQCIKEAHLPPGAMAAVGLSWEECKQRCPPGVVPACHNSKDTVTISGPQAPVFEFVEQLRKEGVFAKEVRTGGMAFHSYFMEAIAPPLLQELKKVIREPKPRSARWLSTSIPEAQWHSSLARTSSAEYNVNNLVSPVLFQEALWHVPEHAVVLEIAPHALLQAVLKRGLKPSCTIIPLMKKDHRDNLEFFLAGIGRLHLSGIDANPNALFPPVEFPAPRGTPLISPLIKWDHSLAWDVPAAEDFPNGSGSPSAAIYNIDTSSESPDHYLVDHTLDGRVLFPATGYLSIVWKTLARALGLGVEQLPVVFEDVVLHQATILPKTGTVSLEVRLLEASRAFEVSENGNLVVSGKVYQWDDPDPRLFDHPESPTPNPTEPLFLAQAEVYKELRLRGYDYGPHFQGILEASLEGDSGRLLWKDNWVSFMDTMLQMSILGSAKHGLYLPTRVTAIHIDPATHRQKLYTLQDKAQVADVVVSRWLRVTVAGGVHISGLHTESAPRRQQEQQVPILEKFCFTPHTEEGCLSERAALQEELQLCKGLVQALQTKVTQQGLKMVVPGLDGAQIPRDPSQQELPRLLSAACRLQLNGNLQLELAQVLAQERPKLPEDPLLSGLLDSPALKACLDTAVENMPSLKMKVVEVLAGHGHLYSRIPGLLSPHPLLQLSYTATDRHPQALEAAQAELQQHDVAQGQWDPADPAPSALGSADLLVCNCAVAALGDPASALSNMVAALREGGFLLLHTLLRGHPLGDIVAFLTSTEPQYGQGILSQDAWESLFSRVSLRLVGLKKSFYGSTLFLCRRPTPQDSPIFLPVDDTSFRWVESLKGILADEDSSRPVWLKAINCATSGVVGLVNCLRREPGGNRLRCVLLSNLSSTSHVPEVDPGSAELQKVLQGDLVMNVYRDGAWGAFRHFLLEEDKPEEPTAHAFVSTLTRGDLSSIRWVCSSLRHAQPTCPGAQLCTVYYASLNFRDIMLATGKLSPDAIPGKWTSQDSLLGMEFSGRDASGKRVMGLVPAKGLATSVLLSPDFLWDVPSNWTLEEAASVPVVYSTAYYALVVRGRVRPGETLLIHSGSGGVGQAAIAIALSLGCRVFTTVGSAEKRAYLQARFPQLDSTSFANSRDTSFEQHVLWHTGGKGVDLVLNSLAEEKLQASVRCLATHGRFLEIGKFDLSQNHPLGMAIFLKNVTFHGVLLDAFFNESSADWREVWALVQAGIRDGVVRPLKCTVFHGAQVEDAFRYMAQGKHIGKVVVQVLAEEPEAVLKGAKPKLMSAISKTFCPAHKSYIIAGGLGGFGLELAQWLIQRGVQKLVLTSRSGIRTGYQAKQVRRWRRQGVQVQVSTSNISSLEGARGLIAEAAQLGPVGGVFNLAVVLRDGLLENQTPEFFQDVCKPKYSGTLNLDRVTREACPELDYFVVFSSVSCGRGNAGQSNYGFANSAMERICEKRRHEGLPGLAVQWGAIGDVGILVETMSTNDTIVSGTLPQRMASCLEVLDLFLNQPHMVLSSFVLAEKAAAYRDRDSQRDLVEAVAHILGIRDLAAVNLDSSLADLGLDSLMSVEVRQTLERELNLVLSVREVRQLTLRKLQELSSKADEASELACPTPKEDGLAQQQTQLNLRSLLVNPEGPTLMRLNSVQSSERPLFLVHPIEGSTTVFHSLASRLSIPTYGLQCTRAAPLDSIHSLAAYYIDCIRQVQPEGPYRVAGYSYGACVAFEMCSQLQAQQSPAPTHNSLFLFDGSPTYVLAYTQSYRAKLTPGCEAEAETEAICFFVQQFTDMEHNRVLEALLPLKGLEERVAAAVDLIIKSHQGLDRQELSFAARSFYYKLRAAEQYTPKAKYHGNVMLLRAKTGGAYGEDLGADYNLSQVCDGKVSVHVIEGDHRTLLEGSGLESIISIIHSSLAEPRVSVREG
STEP inh: blocks human striatal-enriched tyrosine phosphatase; P54829; recombinant STEP, OMFP fluorogenic substrate, fluorescence; inhibition, % at 20 µM; hit rate 0.25% among 360,000;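 active = inhibition at 20 µM, scaled per plate between control wells, above about 37%, limit read from the data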;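 also: 0% = DMSO with enzyme and substrate and 100% = substrate only without enzyme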
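medium = Bis-Tris buffer pH 6.0, 2.5 mM DTT, 0.005% Tween 20 | test system = STEP (striatal-enriched tyrosine phosphatase) enzyme, cell-free | measure = normalized % inhibition | compound dosing = 20 µM, 1% DMSO | also added = 25 µM OMFP | schedule = reaction 20 min, ambient temperature | measured by = fluorescence read at 480 nm ex / 540 nm em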
LMPTP inh: LMPTP (human) inhibition; P24666; recombinant LMPTP-A, OMFP fluorogenic substrate, fluorescence intensity; inhibition, % at 20 µM; hit rate 0.22% among 360,000;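 active = compounds that cut the enzyme signal by at least half of the control window in the single-dose screen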;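 also: plate controls were DMSO wells with enzyme plus substrate for no effect and substrate without enzyme for full effect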
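material = LMPTP-A | quantity = 0.625 nM enzyme | reagent = OMFP substrate, 400 µM final | buffer or medium = Bis-Tris pH 6.0, DTT, detergent | detection = endpoint fluorescence intensity from OMFP dephosphorylation | dosing = single 20 µM dose | read-out basis = % inhibition relative to no-enzyme and uninhibited control wells | control set = no-enzyme and uninhibited controls | timing = 50 min at room temperature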
SUMO1-SIM PPI: modulators of human SUMO1-mediated protein-protein interactions; P63165; inhibition, % at 20 µM; hit rate 0.33% among 360,000; AID 602429; SUMO1 binding to a labelled peptide, TR-FRET, 1 h; in the data active = inhibition above about 37%
Scp1 confirm: Scp-1 (human) inhibition, single-dose confirmed; shares compounds with Scp-1 inhibitor; inhibition, % at 20 µM; recombinant SCP-1 catalytic domain, phosphate release, malachite green absorbance; hit rate 61% among 2,500;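 also: plate controls were DMSO with enzyme for no effect and buffer wells lacking enzyme for full effect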
MG interference: counter-screen for Scp-1 inhibitors: colorimetric interference; 2,500 tested, under 10 active; apparent inhibition (interference), % at 20 µM; shares compounds with Scp-1 inhibitor; Colorimetric interference counterscreen, malachite green absorbance 630 nm; AID 540313;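 also: compounds added after enzyme reaction finished so only phosphate colour detection is probed; plate controls were DMSO wells with completed Scp-1 reaction for no effect and substrate wells lacking enzyme for full effect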
Scp1 DSF: validation of human Scp-1 inhibitors by thermal shift binding | shares compounds with Scp-1 inhibitor | Recombinant SCP1, Sypro Orange thermal shift Tm | thermal shift relative to vanadate control, % at 40 µM | hit rate 25% among 1,500 | AID 540329;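 active = substances whose mean melting-temperature shift, as a percentage of the reference inhibitor's shift, reaches about 5.3%, limit read from the data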;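 also: 0% = Tm of DMSO wells and 100% = Tm with sodium orthovanadate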
* hit, by the source's call; . = no result given.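 The calls were made as follows, unless noted: active = inhibition of at least 30% at 20 µM; inactive = the rest.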

SMILES	Scp-1 inhibitor	FAS TE block	STEP inh	LMPTP inh	SUMO1-SIM PPI	Scp1 confirm	MG interference	Scp1 DSF
Cc1cc2oc(C(=O)Nc3ccc(S(=O)(=O)Nc4nccs4)cc3)cc(=O)c2cc1Cl	51.7*	4.8	2.1	36.1	9.4	29.9	-10.9	.
Cc1ccc(C(=O)NCc2occc2C(=O)O)o1	53.3*	-9.2	5.1	-2.6	2.9	52.5*	-5.7	-0.3
CC(C)NC(=O)C1C(c2ccc(C(F)(F)F)cc2)=Nc2ccccc2N1C(=O)c1cccc(C(F)(F)F)c1 (configuration not stated)	.	.	.	-8.4	0.9	.	.	.
C[C@H]1CN([C@@H](C)CO)C(=O)CCCn2nncc2CO[C@H]1CN(C)C(=O)Nc1cccc(Oc2ccccn2)c1	.	-10.0	-0.7	-3.5	1.0	.	.	.
O=C(N/N=C/c1ccco1)/C(=C/c1cccc([N+](=O)[O-])c1)NC(=O)c1ccccc1	-5.3	47.8	2.3	-1.6	-28.7	.	.	.
O=C(N/N=C/c1ccsc1)c1cc2ccccc2o1	18.3	-1.0	6.0	-0.2	-7.2	.	.	.
COC(=O)c1c(NC(=O)Cc2cccs2)sc2c1CCCC2	50.6*	13.8	6.6	3.5	7.5	72.7*	-12.3	0.4
CC1(C)CC(=O)C=C(c2ccc(-c3ccccc3)cc2)C1=O	.	21.9	3.8	0.2	-33.6	.	.	.
CCc1n(CC(O)COCC2CC=CCC2)c2ccccc2[n+]1C (configuration not stated)	3.8	-2.2	3.2	-0.7	-0.8	.	.	.
CCOC(=O)C1=C(C)N(c2ccc(C)c(C)c2)C(=O)/C1=C\c1ccco1	-15.2	9.9	2.0	2.9	-4.5	.	.	.
NC(=O)c1ccsc1NC(=O)COC(=O)/C=C/c1ccc([N+](=O)[O-])cc1	70.7*	-0.2	6.6	64.0*	13.8	58.8*	-6.0	4.1
N#Cc1ccccc1CCN1C(=O)c2ccccc2C1=O	-5.0	-1.9	-3.6	-4.3	-13.8	.	.	.
O=C(NCCc1ccccc1)C1Cc2c(-c3ccc(Cl)cc3)ccnc2O1 (configuration not stated)	.	17.0	1.7	-0.5	21.6	.	.	.
Cc1cc(C(=O)Nc2cccc(C(=O)O)c2)c(C)o1	6.5	-6.1	-1.3	-1.1	0.2	.	.	.
COc1ccc(OC)c(C2CC(=O)c3c([nH]c(C(=O)OCC4CCCO4)c3C)C2)c1 (configuration not stated)	-12.5	21.5	3.6	1.9	5.1	.	.	.
CCCNC(=O)C(CC)NC(=O)c1cccc([N+](=O)[O-])c1 (configuration not stated)	-2.3	9.8	-2.1	-1.5	-19.4	.	.	.
COC(=O)C1=C(C)N(c2ccc(C)c(C)c2)/C(=C/c2ccco2)C1=O	58.9*	-2.1	2.0	3.2	-13.6	19.9	-9.0	.
CC(=O)Oc1ccc(/C=C(\NC(=O)c2ccco2)C(=O)NCc2ccccc2)cc1	53.5*	-4.3	-0.8	-0.5	-5.6	-6.2	-5.7	.
COc1ccc(CNC(=O)C2CCCN(S(=O)(=O)N3CCC(C)CC3)C2)c(OC)c1 (configuration not stated)	69.5*	-1.7	-1.3	0.7	-3.9	-13.9	-14.5	.
COc1ccc(S(=O)(=O)CCC(=O)Nc2c(C)n(C)n(-c3ccccc3)c2=O)cc1	54.7*	-7.6	-1.1	-0.7	2.0	-14.7	-17.2	.
Cc1cc(C(=O)COC(=O)c2cc(Cl)c(O)c(Cl)c2)c(C)n1C	55.1*	3.4	2.9	4.5	34.3	35.9*	-13.6	9.4*
O=C(O)c1cccc2c1C(=O)N(c1ccc3c(c1)Cc1ccccc1-3)C2=O	64.4*	-10.1	4.5	-1.1	-21.1	60.2*	-17.0	-13.8
N#CCSc1ncnc2sc3c(c12)CCC3	68.1*	-3.0	0.6	34.1	18.9	0.2	-22.8	.
O=C(Nc1ccc(S(=O)(=O)Nc2nccs2)cc1)c1nn(-c2ccccc2)ccc1=O	74.7*	-5.6	7.3	47.8	10.4	70.9*	-15.9	6.8*
CCn1nnc(NC(=O)CSc2ccc(Cl)cc2)n1	51.4*	-3.7	-1.1	6.0	3.9	72.0*	-5.7	2.5
SMILES	Scp-1 inhibitor	FAS TE block	STEP inh	LMPTP inh	SUMO1-SIM PPI	Scp1 confirm	MG interference	Scp1 DSF
C=CC1=C(C(=O)O)N2C(=O)[C@@H](NC(=O)/C(=N\O)c3csc(N)n3)[C@H]2SC1 (stereo in doubt)	97.5*	-6.0	73.1*	78.5*	62.7*	60.2*	-10.9	2.2
CCc1ccc(-n2nnnc2SCC(=O)Nc2ccc(NC(C)=O)cc2)cc1	-2.0	10.6	-1.4	0.1	-0.4	.	.	.
Cc1c(NC(=O)Nc2ccc(Cl)cc2Cl)c(=O)n(-c2ccccc2)n1C	-9.0	-2.9	7.0	-1.5	2.4	.	.	.
CSc1ccc(CN2CCC2(C)C(=O)Nc2cccc(NS(C)(=O)=O)c2)cc1 (configuration not stated)	.	6.4	-0.1	-0.5	-2.0	.	.	.
CCN(CC)C(=O)CSc1ncnc2c(-c3cccs3)nsc12	75.8*	21.4	3.5	44.6	24.4	61.1*	-14.8	6.0*
O=C(O)c1cc(-c2ccco2)nc2ccccc12	59.4*	-6.4	-0.7	-0.7	8.2	43.1*	-17.8	-2.5
O=C1Nc2ccc(S(=O)(=O)NCc3ccco3)c3cccc1c23	56.3*	-10.4	-6.8	2.8	11.4	69.7*	1.7	-3.1
COC(=O)c1c(NC(=O)COC(=O)Cn2cnc3ccccc32)sc2c1CCCC2	-4.4	1.1	-0.9	2.9	3.0	.	.	.
COc1cc(OC)cc(N(C(=O)c2ccco2)C(C(=O)NC2CCCC2)c2ccc(N3CCOCC3)cc2)c1 (configuration not stated)	-7.2	9.6	-2.8	1.3	1.0	.	.	.
O=[N+]([O-])c1ccc(/C=N/Nc2ncc(-c3ccccc3)cn2)cc1	67.5*	-5.7	22.1	22.6	-6.4	28.1	-7.6	.
COc1cc(/C=N/NC(=O)c2cccc([N+](=O)[O-])c2)ccc1O	88.6*	-2.5	-4.9	-1.5	-15.5	-13.9	-12.9	.
O=C(Nc1ccccc1O)c1ccc2c(c1)C(=O)N(Cc1ccco1)C2=O	67.7*	-8.3	5.5	17.5	-4.2	59.0*	-14.0	4.3
CCOC(=O)c1c(OCC)[nH]c2ccc(O)cc12	6.0	-5.1	0.6	-1.7	0.0	.	.	.
O=C1Nc2ccccc2/C1=N/N=C/c1ccc(-c2ccc([N+](=O)[O-])cc2)o1	75.1*	5.4	15.9	0.3	-12.3	36.3*	-14.0	5.6*
O=C(Cc1ccccc1)Nc1ccc(NC(=O)C2CC2)nc1	6.0	-4.6	2.2	-0.2	-1.8	.	.	.
